Assay outcomes as filed in PubChem.
Shown is part of a subset that was picked to be rich in hits.
VLA-4 inh: inhibition in human VLA-4 binding assay, primary screen, VLA-4 allosteric modulator project, MLPCN library, flow cytometry, VLA-4 expressing cells; Integrin alpha-4 (Homo sapiens), P13612; ligand binding flow cytometry; inhibition, % (about 7 µM as worked out from the volumes in the protocol); actives 0.2% (n = 330,000); AID 2557, 2010; in the data active means inhibition above about 50%
CHOP inhibitor: inhibitors of CHOP promoter induction, primary screen, cell-based, unfolded protein response, luciferase reporter; CHO-K1 CHOP-promoter luciferase, tunicamycin-induced, 15-18 h; inhibition, % at 10 µM; actives 3.8% (n = 220,000);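 active means compounds that reduced the stress-induced luciferase reporter signal by more than about 70% of percent inhibition, limit read from the data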
XBP1 UPR activ: activators of adaptive XBP1 UPR arm, primary screen, cell-based, CHO-XBP1 luciferase reporter, luminescence, uHTS | IRE1-XBP1 UPR activation; percent of tunicamycin response, DMSO as zero | AID 463104, 2010 | actives 0.33% (n = 330,000) | activation, % at 20 µM;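 active means versus positive control, 20 µM dose yields 30% or more activation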
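Material: CHO-XBP1 cells stably carrying IRE1-XBP1-driven luciferase reporter / Amount: 1000 cells per well / Compound: 20 µM, 1% DMSO / Times: 6 h treatment, 37 °C / Detection: luciferase luminescence / Measure: % activation of reporter signal versus tunicamycin and DMSO controls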
UPR CHOP act: activators of apoptotic CHOP UPR arm, primary screen, cell-based, CHO-CHOP luciferase reporter, luminescence, uHTS. UPR activation; percent of tunicamycin response over DMSO baseline. activation, % at 10 µM. AID 449763, 2010. actives 0.34% (n = 330,000);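 active means at 10 µM dose, activation of 40% or more, normalized to positive control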
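Test system: CHO CHOP reporter cells. Input: 500 CHO-CHOP cells per well. Medium: F12 with 10% FBS. Technique: luciferase luminescence. Measure: percent activation relative to tunicamycin control. Dosing: 10 µM compound, 0.5% DMSO. Timing: 16-18 h cell attachment, then 6 h compound exposure, 37 °C.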
B2AR ag: beta2AR agonists driving receptor internalization, primary screen, cell-based, FAP fluorogen, flow cytometry; response, % (concentration not given with the values); Am2.2-beta2AR cells; AID 504454, 2011; Beta-2 adrenergic receptor (Homo sapiens), P07550; actives 0.43% (n = 340,000);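 active means response above a set limit, near 3 SD of response in nonfluorescent compounds, cut at about 42% in these data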
A number is an active result; i = inactive; nt = no result given.

SMILES	VLA-4 inh	CHOP inhibitor	XBP1 UPR activ	UPR CHOP act	B2AR ag
O=C(Nc1nc(-c2ccccc2)cs1)c1ccc(Br)o1	i	74.4	i	i	i
CC(OC(=O)CCc1nc2ccccc2c(=O)[nH]1)C(=O)c1ccc(C(C)(C)C)cc1 (centres undefined)	i	91.6	i	i	i
COc1ccccc1-n1cnc2cc(NS(=O)(=O)c3ccc(Br)cc3)ccc21	i	78.8	i	i	i
O=C(COc1ccc(Cl)cc1)Nc1ccc(N2CCN(C(=O)c3ccco3)CC2)cc1	i	74	i	i	i
O=C(N/N=C\c1ccccn1)C1COc2cc3ccccc3cc2O1 (centres undefined)	i	72	i	i	i
COc1cc(OC)cc(-c2nc3ccccc3c(=O)n2OC(=O)c2ccccc2C)c1	i	93.6	i	i	i
Cc1ccc(-n2nnnc2SCC(=O)Nc2nc(-c3ccc(F)cc3)cs2)cc1C	i	i	i	i	i
CC(C)(C)n1nnnc1C(c1ccc(C(F)(F)F)cc1)N(Cc1ccc(F)cc1)Cc1ccco1 (centres undefined)	i	82.4	i	i	i
O=C(Nc1cccc(S(=O)(=O)N2CCOCC2)c1)c1cn(-c2ccccc2)nc1-c1ccccc1	i	i	i	i	i
CCOCCCNc1nc(C(F)(F)F)nc2c1nnn2Cc1ccccc1Cl	i	nt	i	i	i
Cc1cccc(NS(=O)(=O)c2ccc(C)c(C(=O)NCC(c3cccs3)N(C)C)c2)c1 (centres undefined)	nt	nt	i	i	i
O=C(NC1=NCCS1)C1COc2ccccc2O1 (centres undefined)	i	76	i	i	i
COC(=O)CCn1nnc(-c2ccc(C(C)C)cc2)n1	i	88.1	i	i	i
COc1ccc(NS(=O)(=O)c2ccc3c(c2)NC(=O)C(C)S3)cc1 (centres undefined)	i	nt	i	i	i
C=CC(C)Sc1nc2c(c(=O)n(C)c(=O)n2C)n1Cc1ccccc1Cl (centres undefined)	i	83	i	i	i
N#C/C(=C\c1cn[nH]c1-c1ccccc1)C(=O)NC1CCCCCC1	i	71.5	i	i	i
COc1ccc(-c2csc(NC(=O)c3ccccc3NS(=O)(=O)c3ccc(F)c(F)c3)n2)cc1	i	79	i	i	i
O=C(NC1CCCCC1)c1cc(S(=O)(=O)N2CCCCC2)ccc1N1CCOCC1	i	nt	i	i	i
CCN(CC)C(=O)c1sc(NC(=O)Cc2cccs2)c(C#N)c1C	i	i	i	i	i
O=C(NCCc1ccccc1Cl)c1ccc2nc3ccccc3c(=O)n2c1	i	nt	i	i	i
S=C1NCN(Cc2ccco2)CN1	i	i	i	i	i
COC(=O)c1c(C)[nH]c(C(=O)/C=C/c2ccccc2)c1C	i	75.8	i	i	i
COC(C[C@@H](O)[C@H](C)[C@@H](O)COCc1ccccc1)OC	nt	i	i	i	i
Cc1ccc2nc(NC(=O)CCCC(=O)O)sc2c1	i	82.3	i	i	i
CCOC(=O)/C(C#N)=C/C1=C(N2CCOCC2)C(C)(C)OCC1	i	i	i	i	i
SMILES	VLA-4 inh	CHOP inhibitor	XBP1 UPR activ	UPR CHOP act	B2AR ag
O=c1c[n+]([O-])c2ccccc2n1OCc1c(F)cccc1F	i	88	i	i	i
CC(C)COc1cccc(C(=O)Nc2ccc(S(=O)(=O)N3CCOCC3)cc2)c1	i	80	i	i	i
CCCCCCOC(=O)C(C#N)c1nc2ccccc2nc1N1CCOCC1 (centres undefined)	i	94	i	i	i
CCN(CC)CCCOC(=O)C1(c2ccccc2)CCCC1	i	i	i	i	i
COc1ccc(CN(C)C(=O)COC(=O)c2ccc(-c3ccccc3)cc2)c(OC)c1OC	nt	nt	i	i	i
CCOc1cc(S(=O)(=O)Nc2ccc(Cl)cn2)ccc1Cl	i	i	i	i	i
Oc1ccc(/C=N/Nc2nc(-c3cccnc3)nc3ccccc23)c(O)c1	i	i	i	i	i
O=C(Nc1ccc2c(c1)C(=O)NC2=O)c1cccc(C(F)(F)F)c1	i	nt	i	i	i
COC(=O)C(Cc1ccccc1)NC(=O)COc1ccc(C(C)(C)C)cc1 (centres undefined)	i	93	i	i	i
